{"source": "ChEMBL document CHEMBL2346664", "about": "“Synthesis, characterization and in vitro anticancer evaluation of novel 1,2,4-triazolin-3-one derivatives” (2013)", "type_in_all_cases": "functional", "key": {"K562": {"test_system": "K562", "test": "Growth inhibition of human K562 cells assessed as cell growth at 10 '-7 M after 48 hrs by sulforhodamine B assay", "settings": "K562, 48 h, read-out: Activity"}, "SN12C": {"test_system": "SN12C", "test": "Growth inhibition of human SN12C cells assessed as cell growth at 10 '-7 M after 48 hrs by sulforhodamine B assay", "settings": "read-out: Activity"}, "RPMI-8226": {"test_system": "RPMI-8226", "test": "Growth inhibition of human RPMI8226 cells assessed as growth inhibition at 10 uM after 48 hrs by sulforhodamine B assay", "settings": "RPMI-8226, 48 h, read-out: GI"}, "OVCAR-8": {"test_system": "OVCAR-8", "test": "Growth inhibition of human OVCAR8 cells assessed as cell growth at 10 '-5 M after 48 hrs by sulforhodamine B assay", "settings": "OVCAR-8, 48 h, read-out: Activity"}, "MDA-MB-231": {"test_system": "MDA-MB-231", "test": "Growth inhibition of human MDA-MB-231 cells assessed as growth inhibition at 10 uM after 48 hrs by sulforhodamine B assay", "settings": "MDA-MB-231, 48 h, read-out: GI"}, "SNB-75 [1]": {"test_system": "SNB-75", "test": "Growth inhibition of human SNB75 cells assessed as cell growth at 10 '-5 M after 48 hrs by sulforhodamine B assay", "settings": "SNB-75, 48 h, read-out: Activity"}, "SF-539 [2]": {"test_system": "SF-539", "test": "Growth inhibition of human SF539 cells assessed as cell growth at 10 '-6 M after 48 hrs by sulforhodamine B assay", "settings": "SF-539, 48 h, read-out: Activity"}, "SNB-75 [3]": {"test_system": "SNB-75", "test": "Growth inhibition of human SNB75 cells assessed as cell growth at 10 '-8 M after 48 hrs by sulforhodamine B assay", "settings": "SNB-75, 48 h, read-out: Activity"}, "[4]": {"test": "Growth inhibition of human NCI-ADR-RES cells assessed as cell growth at 10 '-4 M after 48 hrs by sulforhodamine B assay", "settings": "read-out: Activity"}, "MOLT-4 [5]": {"test_system": "MOLT-4", "test": "Growth inhibition of human MOLT4 cells assessed as cell growth at 10 '-5 M after 48 hrs by sulforhodamine B assay", "settings": "MOLT-4, 48 h, read-out: Activity"}, "NCI-H522 [6]": {"test_system": "NCI-H522", "test": "Growth inhibition of human NCI-H522 cells assessed as cell growth at 10 '-4 M after 48 hrs by sulforhodamine B assay", "settings": "NCI-H522, 48 h, read-out: Activity"}, "Malme-3M [7]": {"test_system": "Malme-3M", "test": "Growth inhibition of human MALME-3M cells assessed as cell growth at 10 '-6 M after 48 hrs by sulforhodamine B assay", "settings": "read-out: Activity"}, "TK-10": {"test_system": "TK-10", "test": "Growth inhibition of human TK10 cells after 48 hrs by sulforhodamine B assay", "settings": "TK-10, 48 h"}, "HL-60(TB) [8]": {"test_system": "HL-60(TB)", "test": "Growth inhibition of human HL-60(TB) cells assessed as cell growth at 10 '-4 M after 48 hrs by sulforhodamine B assay", "settings": "HL-60, 48 h, read-out: Activity", "outline": "(§1)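 Five-dose NCI protocol with final concentrations of 0.01–100 µM and drug diluted from a DMSO stock (400× the top concentration) in medium with gentamicin. Cells were pre-incubated 24 h, then exposed 48 h at 37 °C. Suspension cells were fixed with 16% final TCA, SRB-stained and read at 515 nm. Percentage growth at each level was [(Ti−Tz)/(C−Tz)]×100, or [(Ti−Tz)/Tz]×100 when Ti < Tz.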"}, "CAKI-1": {"test_system": "CAKI-1", "test": "Growth inhibition of human CAKI-1 cells assessed as cell growth at 10 '-6 M after 48 hrs by sulforhodamine B assay", "settings": "CAKI-1, 48 h, read-out: Activity", "outline": "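Percent growth at each of the five concentrations of the 48 h continuous-exposure NCI SRB screen. Drug stocks were in DMSO at 400× the top final concentration and diluted in medium with gentamicin. Growth was calculated as [(Ti-Tz)/(C-Tz)]×100 when Ti ≥ Tz, or [(Ti-Tz)/Tz]×100 when Ti < Tz. Tz plates were fixed at drug addition; untreated wells served as control. Absorbance was read at 515 nm.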"}, "MDA-MB-435 [9]": {"test_system": "MDA-MB-435", "test": "Growth inhibition of human MDA-MB-435 cells assessed as cell growth at 10 '-6 M after 48 hrs by sulforhodamine B assay", "settings": "MDA-MB-435, 48 h, read-out: Activity"}, "HL-60(TB) [10]": {"test_system": "HL-60(TB)", "test": "Growth inhibition of human HL-60(TB) cells assessed as cell growth at 10 '-8 M after 48 hrs by sulforhodamine B assay", "settings": "HL-60, 48 h, read-out: Activity", "outline": "as §1"}, "Malme-3M [11]": {"test_system": "Malme-3M", "test": "Growth inhibition of human MALME-3M cells assessed as cell growth at 10 '-5 M after 48 hrs by sulforhodamine B assay", "settings": "read-out: Activity"}, "OVCAR-5": {"test_system": "OVCAR-5", "test": "Growth inhibition of human OVCAR5 cells assessed as cell growth at 10 '-7 M after 48 hrs by sulforhodamine B assay", "settings": "OVCAR-5, 48 h, read-out: Activity"}, "MDA-MB-468 [12]": {"test_system": "MDA-MB-468", "test": "Growth inhibition of human MDA-MB-468 cells assessed as cell growth at 10 '-6 M after 48 hrs by sulforhodamine B assay", "settings": "MDA-MB-468, 48 h, read-out: Activity"}, "[13]": {"test": "Growth inhibition of human EKVX cells assessed as cell growth at 10 '-6 M after 48 hrs by sulforhodamine B assay", "settings": "read-out: Activity"}, "MCF7": {"test_system": "MCF7", "test": "Growth inhibition of human MCF7 cells assessed as cell growth at 10 '-7 M after 48 hrs by sulforhodamine B assay", "settings": "MCF7, 48 h, read-out: Activity"}, "NCI-H522 [14]": {"test_system": "NCI-H522", "test": "Growth inhibition of human NCI-H522 cells assessed as cell growth at 10 '-6 M after 48 hrs by sulforhodamine B assay", "settings": "NCI-H522, 48 h, read-out: Activity"}, "SF-539 [15]": {"test_system": "SF-539", "test": "Growth inhibition of human SF539 cells assessed as growth inhibition at 10 uM after 48 hrs by sulforhodamine B assay", "settings": "SF-539, 48 h, read-out: GI"}, "SK-MEL-2": {"test_system": "SK-MEL-2", "test": "Growth inhibition of human SK-MEL-2 cells after 48 hrs by sulforhodamine B assay", "settings": "SK-MEL-2, 48 h"}, "MDA-MB-468 [16]": {"test_system": "MDA-MB-468", "test": "Growth inhibition of human MDA-MB-468 cells after 48 hrs by sulforhodamine B assay", "settings": "MDA-MB-468, 48 h", "outline": "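NCI 60-cell-line five-dose screen. Cells were plated at 5,000–40,000/well by doubling time and grown 24 h at 37 °C, 5% CO2. Time-zero plates were TCA-fixed. Drug from DMSO stock was tested at 0.01, 0.1, 1, 10 and 100 µM final for 48 h continuous exposure. Read-out was SRB at 515 nm. GI50 is the concentration giving 50% reduction in net protein increase versus untreated control.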"}, "HCT-15": {"test_system": "HCT-15", "test": "Growth inhibition of human HCT15 cells assessed as growth inhibition at 10 uM after 48 hrs by sulforhodamine B assay", "settings": "HCT-15, 48 h, read-out: GI"}, "RXF 393": {"test_system": "RXF 393", "test": "Growth inhibition of human RXF393 cells assessed as cell growth at 10 '-5 M after 48 hrs by sulforhodamine B assay", "settings": "RXF 393, 48 h, read-out: Activity"}, "MDA-MB-435 [17]": {"test_system": "MDA-MB-435", "test": "Growth inhibition of human MDA-MB-435 cells assessed as cell growth at 10 '-4 M after 48 hrs by sulforhodamine B assay", "settings": "MDA-MB-435, 48 h, read-out: Activity"}, "MOLT-4 [18]": {"test_system": "MOLT-4", "test": "Growth inhibition of human MOLT4 cells assessed as growth inhibition at 10 uM after 48 hrs by sulforhodamine B assay", "settings": "MOLT-4, 48 h, read-out: GI"}, "[19]": {"settings": "read-out: LD50 (the source's name)"}}, "data": [{"smiles": "Cc1cc(=O)oc2cc(OCCn3c(C)nn(-c4ccc(Cl)cc4)c3=O)ccc12", "values": [{"measurement": "growth at 0.1 µM", "setting": "K562", "value": 106, "unit": "%"}, {"measurement": "growth at 0.1 µM", "setting": "SN12C", "value": 90, "unit": "%"}, {"measurement": "inhibition of growth at 10 µM", "setting": "RPMI-8226", "value": 69, "unit": "%"}, {"measurement": "growth at 10 µM", "setting": "OVCAR-8", "value": 31, "unit": "%"}, {"measurement": "inhibition of growth at 10 µM", "setting": "MDA-MB-231", "value": 52.5, "unit": "%"}, {"measurement": "growth at 10 µM", "setting": "SNB-75 [1]", "value": 5, "unit": "%"}, {"measurement": "growth at 1 µM", "setting": "SF-539 [2]", "value": 88, "unit": "%"}, {"measurement": "growth at 0.01 µM", "setting": "SNB-75 [3]", "value": 88, "unit": "%"}, {"measurement": "growth at 100 µM", "setting": "[4]", "value": 2, "unit": "%"}, {"measurement": "growth at 10 µM", "setting": "MOLT-4 [5]", "value": 26, "unit": "%"}, {"measurement": "growth at 100 µM", "setting": "NCI-H522 [6]", "value": -22, "unit": "%"}, {"measurement": "growth at 1 µM", "setting": "Malme-3M [7]", "value": 82, "unit": "%"}, {"measurement": "GI50", "setting": "TK-10", "value": 1340, "unit": "nM"}, {"measurement": "TGI", "setting": "TK-10", "value": 8840, "unit": "nM"}, {"measurement": "CC50", "setting": "TK-10; [19]", "value": "> 1000", "unit": "nM"}, {"measurement": "growth at 100 µM", "setting": "HL-60(TB) [8]", "value": 1, "unit": "%"}, {"measurement": "growth at 1 µM", "setting": "CAKI-1", "value": 68, "unit": "%"}, {"measurement": "growth at 1 µM", "setting": "MDA-MB-435 [9]", "value": -8, "unit": "%"}, {"measurement": "growth at 0.01 µM", "setting": "HL-60(TB) [10]", "value": 101, "unit": "%"}, {"measurement": "growth at 10 µM", "setting": "Malme-3M [11]", "value": 28, "unit": "%"}, {"measurement": "growth at 0.1 µM", "setting": "OVCAR-5", "value": 102, "unit": "%"}, {"measurement": "growth at 1 µM", "setting": "MDA-MB-468 [12]", "value": 77, "unit": "%"}, {"measurement": "growth at 1 µM", "setting": "[13]", "value": 88, "unit": "%"}, {"measurement": "growth at 0.1 µM", "setting": "MCF7", "value": 93, "unit": "%"}, {"measurement": "growth at 1 µM", "setting": "NCI-H522 [14]", "value": 87, "unit": "%"}, {"measurement": "inhibition of growth at 10 µM", "setting": "SF-539 [15]", "value": 70.5, "unit": "%"}, {"measurement": "GI50", "setting": "SK-MEL-2", "value": 1820, "unit": "nM"}, {"measurement": "TGI", "setting": "SK-MEL-2", "value": "> 1000", "unit": "nM"}, {"measurement": "CC50", "setting": "SK-MEL-2; [19]", "value": "> 1000", "unit": "nM"}, {"measurement": "GI50", "setting": "MDA-MB-468 [16]", "value": 2690, "unit": "nM"}, {"measurement": "TGI", "setting": "MDA-MB-468 [16]", "value": 5760, "unit": "nM"}, {"measurement": "CC50", "setting": "MDA-MB-468 [16]; [19]", "value": "> 1000", "unit": "nM"}, {"measurement": "inhibition of growth at 10 µM", "setting": "HCT-15", "value": 82.3, "unit": "%"}, {"measurement": "growth at 10 µM", "setting": "RXF 393", "value": 18, "unit": "%"}, {"measurement": "growth at 100 µM", "setting": "MDA-MB-435 [17]", "value": -26, "unit": "%"}, {"measurement": "inhibition of growth at 10 µM", "setting": "MOLT-4 [18]", "value": 62.4, "unit": "%"}]}]}
